Screening results from PubChem BioAssay.
The list is not random: actives were taken first. Their share in the collection is about 2.2%.
Runt-CBFb FRET: Runt domain-CBFb interaction inhibition. Q01196+Q13951. Cerulean-Runt/Venus-CBFb FRET ratio 530/480, 1 h. inhibition, % at 20 µM. actives 0.46% (n = 220,000). AID 1496;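 active means inhibition over about 50% at 20 µM in the single-dose screen, limit read from the data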
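Doses: 20 µM compound in 1% DMSO | Material: Cerulean-labeled Runt domain protein | Amount: Each fluorescent fusion protein 100 nM | Schedule: Two 1 h room-temperature incubations shielded from light | Measured by: FRET fluorescence | Evaluation: Loss of energy transfer signal | Controls: Unlabeled CBFb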
Runt-SMMHC FRET: Runt domain-CBFb-SMMHC interaction inhibition | Q01196+Q13951 | Cerulean-Runt/Venus-CBFb-SMMHC FRET ratio 530/480, 1 h | inhibition, % at 20 µM | actives 0.74% (n = 220,000);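 active means mean inhibition across duplicate retests at 20 µM reaching about 50%, limit read from the data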;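 further: inhibitors lower the FRET ratio by blocking Runt binding to CBFb-SMMHC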
Hck Nef HTS: human Hck-Nef kinase inhibition; P08631; Recombinant Hck-YEEI plus Nef, Z-Lyte FRET kinase assay; inhibition, % at 20 µM; actives 0.68% (n = 220,000);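 active means Hck-Nef kinase inhibition above about 50%, limit read from the data; inactive means inhibition below that limit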
TbHK1 inh: blocks Trypanosoma brucei hexokinase 1 activity | recombinant TbHK1, G6PDH-coupled NADH A340 | actives 0.11% (n = 220,000) | inhibition, % at 10 µM;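 active means inhibition of 50% or more in the single-dose primary screen; inactive means inhibition below 50%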
14-3-3 Bad inh: disrupts binding of bovine 14-3-3 zeta to phospho-Bad peptide; P63103; TR-FRET 14-3-3zeta/Dy647-pBad peptide displacement, 1 h; inhibition, % at 21.7 µM; actives 0.71% (n = 220,000);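 active means inhibition above about 70%, limit read from the data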
Target sequence (P63103 whole entry, looked up): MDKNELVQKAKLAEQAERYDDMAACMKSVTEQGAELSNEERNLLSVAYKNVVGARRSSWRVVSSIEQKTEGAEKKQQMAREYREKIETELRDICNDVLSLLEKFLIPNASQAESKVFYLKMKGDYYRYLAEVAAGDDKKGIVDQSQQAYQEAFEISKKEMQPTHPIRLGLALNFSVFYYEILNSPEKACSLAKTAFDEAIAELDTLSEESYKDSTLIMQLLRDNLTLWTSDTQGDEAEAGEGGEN
RanGTP-Imp inh: inhibitors of RanGTP-importin-beta interaction, primary screen, biochemical, FRET, CFP-Ran, YFP-importin-beta, homogeneous | cell-free CFP-Ran/YFP-importin-beta FRET ratio | AID 2216 | inhibition, % (no concentration beside the values) | actives 1.1% (n = 300,000);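 active means more than half of the replicate wells show a fall in the fluorescence ratio signal beyond about 16%, limit read from the data, passing the limit was not always enough; inconclusive means exactly half of the replicate wells pass the set limit; inactive means fewer than half of replicates pass the limit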
Numbers stand for hits; i = inactive; ? = inconclusive; nt = not tested or not shown; [ ] = dose if it differs, or a comment.

SMILES	Runt-CBFb FRET	Runt-SMMHC FRET	Hck Nef HTS	TbHK1 inh	14-3-3 Bad inh	RanGTP-Imp inh
O=C(NNc1cc(N2CCOCC2)nc(N2CCOCC2)n1)c1ccc(Cl)c(Cl)c1	i	i	i	i	i	134
Cc1cc(=O)oc(C)c1C(=O)Nc1ccc2ncccc2c1	i	59	i	i	i	i
Cc1ccc(Oc2nc3ccccn3c(=O)c2/C=C(\C#N)C(=O)Nc2c(C)n(C)n(-c3ccccc3)c2=O)c(C)c1	i	i	i	i	i	i
O=C(N/N=C/c1ccc[nH]1)c1ccc(Cl)cc1	i	i	i	i	i	i
COc1ccc(CNC(=O)C(C)Sc2nc3ccccc3c(=O)n2CCCN2CCOCC2)cc1 (stereo not given)	i	i	i	i	i	i
CCOC(=O)c1cc2c(=O)n3cccc(C)c3nc2n(Cc2ccccc2Cl)c1=N	125.5	65.0	nt	nt	nt	nt
O=C(Cc1ccccc1)Nc1ccccc1C(=O)N1CCN(c2ccccc2)CC1	nt	nt	nt	nt	nt	i
Cc1ccc(-c2nc3cc(C)ccc3o2)cc1	i	i	i	i	i	i
CCCCn1nc(NC(=O)c2cccs2)c2cc3ccccc3nc21	i	63	i	i	i	74
COc1cc(-c2nc(-c3ccc4c(c3)-c3ccccc3S4(=O)=O)c(-c3ccccc3)[nH]2)cc(OC)c1OC	i	i	i	i	i	i
CC(=Nc1ccccc1O)c1sc2ccccc2c1O	i	i	i	i	i	?
CN(CC(=O)Nc1ccncc1)S(=O)(=O)c1ccccc1	i	i	i	i	nt	i
CN1/C(=C/C=C(/C#N)C(N)=O)C(C)(C)c2ccccc21	61	i	i	i	i	115
O=C1CCCC/C1=C\Nc1ccc(O)cc1	i	i	i	i	i	i
Cc1cccn2c(=O)c3cc(C(=O)NC4CCCCC4)c(=N)n(Cc4ccc(F)cc4)c3nc12	nt	nt	nt	nt	nt	i
CC(=O)c1ccc(NS(=O)(=O)c2ccc(N/C=C/C(=O)c3ccc(F)cc3)cc2)cc1	i	i	i	i	i	i
CCCCCn1c(S(=O)(=O)O)nc2ccccc21	i	i	i	i	i	i
CCOC(=O)CSC1=N/C(=C\c2ccc(OC)c(OC)c2)C(=O)N1C	i	i	i	i	74[fluorescence artefact?]	i
COC(=O)C1=C(C)N=C2SC(C#N)=C(N)N2C1c1cc(OC)c(OC)c(OC)c1 (stereo not given)	i	i	i	i	i	i
O=c1[nH]c(SCc2ccccc2F)nc2ccccc12	i	i	i	i	i	i
O=C(O)c1cc(CN2CCOCC2)oc1-c1ccccc1	i	i	i	i	76	?
OCCCNc1nc(-c2ccc(Cl)cc2)nc2ccccc12	nt	nt	nt	nt	nt	i
c1ccc(N2CCN(Cc3ccnc4ccccc34)CC2)cc1	i	i	i	i	71	i
O=c1oc2ccccc2cc1-c1nc2c(s1)CCCC2	52	i	i	i	i	83
O=c1ccc(Oc2nc(N3CCCCC3)nc(N3CCCCC3)n2)n[nH]1	i	i	i	i	74	i
SMILES	Runt-CBFb FRET	Runt-SMMHC FRET	Hck Nef HTS	TbHK1 inh	14-3-3 Bad inh	RanGTP-Imp inh
CCN(c1ccccc1)S(=O)(=O)c1cc(C(=O)Oc2ccc3c(C)cc(=O)oc3c2)ccc1C	i	i	55.7	i	i	i
COc1ccc(OCC(=O)NCc2ccc(Cl)cc2)cc1	nt	nt	nt	nt	nt	i
CCOC(=O)N1CCN(C(=O)COc2ccc3c(c2)C(=O)CC2(CCN(C(C)=O)CC2)O3)CC1	i	i	i	i	95	?
CC(=O)Nc1ccc(-c2nc3c(C)cccc3[nH]2)cc1	i	i	i	i	72	i
O=C(CSCc1cccc(Cl)c1)OCc1nc2ccsc2c(=O)[nH]1	nt	nt	nt	nt	nt	i
O=S(=O)(NCCN1CCOCC1)c1cc(Cl)c(Cl)cc1Cl	nt	nt	nt	nt	nt	i
O=C(c1cccs1)c1ccc(-c2cccs2)s1	i	i	i	i	nt	42
Cc1ccc(CN(C)C(=O)C2CCC(=O)N(C3CCCCCC3)C2)cc1 (stereo not given)	nt	nt	nt	nt	nt	i
O=S(=O)(c1ccccc1)N1CCN(c2ccnc3cc(Cl)ccc23)CC1	i	i	i	i	70.7	i
CCN(CC)c1ccc2c(c1)oc(=O)c1c(Cl)cc(=O)oc12	i	62	i	i	i	67
